System: U2OS
Experiment: Multiplex assay against U2OS
Assay type: toxicity, cell-based
Conditions: human
In short: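 Live cells were stained at seeding with Hoechst33342, BioTracker Green Microtubule Cytoskeleton Dye, MitoTracker Red and Annexin V Alexa Fluor 680, then imaged on a CQ1 microscope at 37°C and 5% CO2 after compound addition. CellPathfinder machine-learning gating split cells into Hoechst high-intensity objects or normal cells. Normal cells were split into healthy, pyknosed or fragmented nuclei, and pyknosed cells into mitotic or apoptotic. Tubulin, mitochondrial-mass and membrane-permeability phenotypes are per cents of healthy-nucleus cells.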

[1] = 12 h, 1 µM, compound concentration 1 uM, replicate 1
[2] = 12 h, 1 µM, compound concentration 1 uM, replicate 2
[3] = 12 h, 10 µM, compound concentration 10 uM, replicate 1
[4] = 12 h, 10 µM, compound concentration 10 uM, replicate 2
[5] = 24 h, 1 µM, compound concentration 1 uM, replicate 1
[6] = 24 h, 1 µM, compound concentration 1 uM, replicate 2
[7] = 24 h, 10 µM, compound concentration 10 uM, replicate 1
[8] = 24 h, 10 µM, compound concentration 10 uM, replicate 2
[9] = 48 h, 1 µM, compound concentration 1 uM, replicate 1
[10] = 48 h, 1 µM, compound concentration 1 uM, replicate 2
[11] = 48 h, 10 µM, compound concentration 10 uM, replicate 1
[12] = 48 h, 10 µM, compound concentration 10 uM, replicate 2

With `COc1ccc(NS(=O)(=O)c2sc3ccc(Cl)cc3c2C)cc1N1CCNCC1.Cl` the “Population Apoptotic (%)” value [1] was 57%, the “Population Fragmented Nuclei (%)” value [1] was 12% and the “Population Healthy Nuclei (%)” value [1] was 74%. For the same compound, the “Population Hoechst High Intensity Objects (%)” value [1] was 6%, the “Population Membrane Permeable-Phenotype (%)” value [1] was 6% and the “Population Mitochondria Different-Phenotype (%)” value [1] was 11%. The “Population Mitotic Cells (%)” value [1] was 42%, the “Population Normal (%)” value [1] was 93% and the “Population Pyknosed Nuclei (%)” value [1] was 12%. The “Population Tubulin-Different-Phenotype (%)” value [1] was 10%, the “Total Cell Count” value [1] was 172 and the “Population Apoptotic (%)” value [2] was 28%. The “Population Fragmented Nuclei (%)” value [2] was 13%, the “Population Healthy Nuclei (%)” value [2] was 69% and the “Population Hoechst High Intensity Objects (%)” value [2] was 12%. The “Population Membrane Permeable-Phenotype (%)” value [2] was 0%, the “Population Mitochondria Different-Phenotype (%)” value [2] was 26% and the “Population Mitotic Cells (%)” value [2] was 71%. The “Population Normal (%)” value [2] was 87%, the “Population Pyknosed Nuclei (%)” value [2] was 16% and the “Total Cell Count” value [2] was 69. For the same compound, the “Population Apoptotic (%)” value [3] was 43%, the “Population Fragmented Nuclei (%)” value [3] was 12% and the “Population Healthy Nuclei (%)” value [3] was 57%. For the same compound, the “Population Hoechst High Intensity Objects (%)” value [3] was 5%, the “Population Membrane Permeable-Phenotype (%)” value [3] was 29% and the “Population Mitochondria Different-Phenotype (%)” value [3] was 97%. For the same compound, the “Population Mitotic Cells (%)” value [3] was 56%, the “Population Normal (%)” value [3] was 94% and the “Population Pyknosed Nuclei (%)” value [3] was 30%. The “Population Tubulin-Different-Phenotype (%)” value [3] was 97%, the “Total Cell Count” value [3] was 162 and the “Population Apoptotic (%)” value [4] was 61%. For the same compound, the “Population Fragmented Nuclei (%)” value [4] was 14%, the “Population Healthy Nuclei (%)” value [4] was 56% and the “Population Hoechst High Intensity Objects (%)” value [4] was 4%. The “Population Membrane Permeable-Phenotype (%)” value [4] was 25%, the “Population Mitochondria Different-Phenotype (%)” value [4] was 100% and the “Population Mitotic Cells (%)” value [4] was 38%. For the same compound, the “Population Normal (%)” value [4] was 95%, the “Population Pyknosed Nuclei (%)” value [4] was 29% and the “Population Tubulin-Different-Phenotype (%)” value [4] was 94%. The “Total Cell Count” value [4] was 49, the “Population Apoptotic (%)” value [5] was 52% and the “Population Healthy Nuclei (%)” value [5] was 76%. The “Population Hoechst High Intensity Objects (%)” value [5] was 5%, the “Population Membrane Permeable-Phenotype (%)” value [5] was 3% and the “Population Mitochondria Different-Phenotype (%)” value [5] was 10%. The “Population Mitotic Cells (%)” value [5] was 48%, the “Population Normal (%)” value [5] was 95% and the “Population Pyknosed Nuclei (%)” value [5] was 13%. For the same compound, the “Population Tubulin-Different-Phenotype (%)” value [5] was 6%, the “Total Cell Count” value [5] was 174 and the “Population Apoptotic (%)” value [6] was 33%. For the same compound, the “Population Fragmented Nuclei (%)” value [6] was 10%, the “Population Healthy Nuclei (%)” value [6] was 77% and the “Population Hoechst High Intensity Objects (%)” value [6] was 3%. For the same compound, the “Population Membrane Permeable-Phenotype (%)” value [6] was 5%, the “Population Mitochondria Different-Phenotype (%)” value [6] was 13% and the “Population Mitotic Cells (%)” value [6] was 66%. The “Population Normal (%)” value [6] was 96%, the “Population Pyknosed Nuclei (%)” value [6] was 12% and the “Population Tubulin-Different-Phenotype (%)” value [6] was 5%. The “Total Cell Count” value [6] was 67, the “Population Apoptotic (%)” value [7] was 61% and the “Population Fragmented Nuclei (%)” value [7] was 17%. For the same compound, the “Population Healthy Nuclei (%)” value [7] was 51%, the “Population Hoechst High Intensity Objects (%)” value [7] was 7% and the “Population Membrane Permeable-Phenotype (%)” value [7] was 35%. The “Population Mitochondria Different-Phenotype (%)” value [7] was 98%, the “Population Mitotic Cells (%)” value [7] was 38% and the “Population Normal (%)” value [7] was 92%. The “Population Pyknosed Nuclei (%)” value [7] was 31%, the “Population Tubulin-Different-Phenotype (%)” value [7] was 95% and the “Total Cell Count” value [7] was 200. For the same compound, the “Population Apoptotic (%)” value [8] was 68%, the “Population Fragmented Nuclei (%)” value [8] was 16% and the “Population Healthy Nuclei (%)” value [8] was 47%. For the same compound, the “Population Hoechst High Intensity Objects (%)” value [8] was 2%, the “Population Membrane Permeable-Phenotype (%)” value [8] was 55% and the “Population Mitochondria Different-Phenotype (%)” value [8] was 97%. For the same compound, the “Population Mitotic Cells (%)” value [8] was 32%, the “Population Normal (%)” value [8] was 97% and the “Population Pyknosed Nuclei (%)” value [8] was 35%. For the same compound, the “Population Tubulin-Different-Phenotype (%)” value [8] was 91%, the “Total Cell Count” value [8] was 51 and the “Population Apoptotic (%)” value [9] was 36%. The “Population Fragmented Nuclei (%)” value [9] was 8%, the “Population Healthy Nuclei (%)” value [9] was 82% and the “Population Hoechst High Intensity Objects (%)” value [9] was 3%. For the same compound, the “Population Membrane Permeable-Phenotype (%)” value [9] was 3%, the “Population Mitochondria Different-Phenotype (%)” value [9] was 8% and the “Population Mitotic Cells (%)” value [9] was 64%. For the same compound, the “Population Pyknosed Nuclei (%)” value [9] was 9%, the “Population Tubulin-Different-Phenotype (%)” value [9] was 6% and the “Total Cell Count” value [9] was 178. For the same compound, the “Population Apoptotic (%)” value [10] was 22%, the “Population Fragmented Nuclei (%)” value [10] was 13% and the “Population Healthy Nuclei (%)” value [10] was 73%. For the same compound, the “Population Hoechst High Intensity Objects (%)” value [10] was 4%, the “Population Membrane Permeable-Phenotype (%)” value [10] was 7% and the “Population Mitochondria Different-Phenotype (%)” value [10] was 20%. The “Population Mitotic Cells (%)” value [10] was 77%, the “Population Normal (%)” value [10] was 96% and the “Population Pyknosed Nuclei (%)” value [10] was 12%. For the same compound, the “Population Tubulin-Different-Phenotype (%)” value [10] was 11%, the “Total Cell Count” value [10] was 73 and the “Population Apoptotic (%)” value [11] was 73%. The “Population Fragmented Nuclei (%)” value [11] was 20%, the “Population Healthy Nuclei (%)” value [11] was 37% and the “Population Hoechst High Intensity Objects (%)” value [11] was 12%. For the same compound, the “Population Membrane Permeable-Phenotype (%)” value [11] was 46%, the “Population Mitochondria Different-Phenotype (%)” value [11] was 94% and the “Population Mitotic Cells (%)” value [11] was 26%. For the same compound, the “Population Normal (%)” value [11] was 87%, the “Population Pyknosed Nuclei (%)” value [11] was 41% and the “Population Tubulin-Different-Phenotype (%)” value [11] was 98%. For the same compound, the “Total Cell Count” value [11] was 281, the “Population Apoptotic (%)” value [12] was 68% and the “Population Fragmented Nuclei (%)” value [12] was 17%. The “Population Healthy Nuclei (%)” value [12] was 56%, the “Population Hoechst High Intensity Objects (%)” value [12] was 6% and the “Population Membrane Permeable-Phenotype (%)” value [12] was 56%. The “Population Mitochondria Different-Phenotype (%)” value [12] was 93%, the “Population Mitotic Cells (%)” value [12] was 31% and the “Population Normal (%)” value [12] was 93%. The “Population Pyknosed Nuclei (%)” value [12] was 26%, the “Population Tubulin-Different-Phenotype (%)” value [12] was 82% and the “Total Cell Count” value [12] was 75.

— ChEMBL document CHEMBL4689842, “EUbOPEN Chemogenomics Library wave 1” (2021)
